{"source": "ChEMBL document CHEMBL4402517", "about": "“Rational modification of Mannich base-type derivatives as novel antichagasic compounds: Synthesis, in vitro and in vivo evaluation” (Bioorg Med Chem, 2019)", "key": {"Trypanosoma cruzi [1]": {"system": "Trypanosoma cruzi", "assay": "(§1) Antitrypanosomal activity against Trypanosoma cruzi MHOM/Pe/2011/Arequipa;DTU 5 bloodstream trypomastigote infected in BALB/c mouse assessed as parasite-free adipose tissue in acute phase at 20 mg/kg/day, po administered for 5 consecutive days starting from day 8 post infection followed by cyclophosphamide induced immunosuppression on day 80 post infection measured after day 100 post infection by PCR method relative to control", "assay_type": "functional", "summary_of_the_method": "(§2)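 Female BALB/c mice (10–12 weeks, three per group) were infected i.p. with 5 × 10^5 Arequipa bloodstream trypomastigotes. Dosing was oral, 20 mg/kg/day for 5 days, as a suspension in 5% DMSO/0.5% HPMC. Cyclophosphamide 200 mg/kg i.p. was given at day 80 pi. At necropsy (day 100) tissues were tested by PCR on the splice leader region (primers TC/TC1, 300 bp). Scored as x/3 mice positive.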"}, "Trypanosoma cruzi [2]": {"system": "Trypanosoma cruzi", "assay": "as §1, with “tissue in chronic phase at” for “tissue in acute phase at”, “from day 70 post infection” for “from day 8 post infection”", "assay_type": "functional", "summary_of_the_method": "as §2"}, "[3]": {"assay": "Selectivity index, ratio of IC50 for African green monkey Vero cells to IC50 for Trypanosoma cruzi MHOM/Pe/2011/Arequipa;DTU 5", "assay_type": "toxicity", "conditions": "read-out: Selectivity Index", "summary_of_the_method": "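SI = Vero IC50 / epimastigote IC50. Vero cells were grown in RPMI-1640 with 10% FBS, seeded at 0.8 × 10^4 cells/well, exposed to 10.0–200.0 µM for 72 h, then given MTT for 4 h. Epimastigotes were grown in MTL with 10% FBS at 28 °C, 5 × 10^5/mL, exposed to 6.3–50 µM for 48 h, then resazurin for 24 h (570/600 nm). IC50s came from nonlinear regression.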"}, "Trypanosoma cruzi [4]": {"system": "Trypanosoma cruzi", "assay": "Antitrypanosomal activity against Trypanosoma cruzi MHOM/Pe/2011/Arequipa;DTU 5 amastigote forms measured after 72 hrs by Giemsa staining based assay", "assay_type": "functional, organism-based", "conditions": "MHOM/Pe/2011/Arequipa;DTU 5, 72 h", "summary_of_the_method": "(§3)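 Vero cells (1 × 10^4/well, on coverslips) left to adhere 24 h at 37 °C, 5% CO2, then infected with trypomastigotes at MOI 10:1 for 24 h. Free parasites were removed by three PBS washes. Compounds at 3.1, 6.25, 12.5, 25 and 50 µM were incubated 72 h, and amastigotes were counted after Giemsa staining. Triplicates, two separate experiments; IC50 by nonlinear regression.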"}, "Trypanosoma cruzi [5]": {"system": "Trypanosoma cruzi", "assay": "Antitrypanosomal activity against Trypanosoma cruzi IRHOD/CO/2008/SN3;DTU 1 amastigote forms measured after 72 hrs by Giemsa staining based assay", "assay_type": "functional, organism-based", "conditions": "IRHOD/CO/2008/SN3;DTU 1, 72 h", "summary_of_the_method": "as §3"}, "Trypanosoma cruzi [6]": {"system": "Trypanosoma cruzi", "assay": "Antitrypanosomal activity against bloodstream trypomastigote stage of Trypanosoma cruzi IRHOD/CO/2008/SN3;DTU 1 isolated from parasite infected BALB/c Albino mouse cardiac cells after 24 hrs by Neubauer chamber based cell counting method", "assay_type": "functional, organism-based", "conditions": "IRHOD/CO/2008/SN3;DTU 1, 24 h", "summary_of_the_method": "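Bloodstream trypomastigotes were taken by cardiac puncture from infected BALB/c mice and diluted in RPMI + 10% heat-inactivated FBS. At 2 × 10^6/mL they were exposed to 3.1–50.0 µM (lower where needed) for 24 h at 37 °C, 5% CO2, and counted in a Neubauer chamber. Triplicates, at least three experiments; IC50 by nonlinear regression.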"}, "[7]": {"assay": "Selectivity index, ratio of IC50 for African green monkey Vero cells to IC50 for Trypanosoma cruzi MHOM/Pe/2011/Arequipa; DTU 5 amastigote forms", "assay_type": "toxicity", "conditions": "read-out: Selectivity Index", "summary_of_the_method": "(§4)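 Vero cells (1 × 10^4/well) were infected with trypomastigotes at MOI 10:1 for 24 h and washed with PBS. They were then exposed to 3.1–50 µM for 72 h at 37 °C in 5% CO2, and amastigotes were counted after Giemsa staining. Triplicates in two determinations; nonlinear regression.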"}, "[8]": {"assay": "Selectivity index, ratio of IC50 for African green monkey Vero cells to IC50 for Trypanosoma cruzi IRHOD/CO/2008/SN3;DTU 1 amastigote forms", "assay_type": "toxicity", "conditions": "read-out: Selectivity Index", "summary_of_the_method": "as §4"}, "[9]": {"assay": "Selectivity index, ratio of IC50 for African green monkey Vero cells to IC50 for Trypanosoma cruzi TINF/CH/1956/Tulahuen;DTU 6 trypomastigote forms", "assay_type": "toxicity", "conditions": "read-out: Selectivity Index", "summary_of_the_method": "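Bloodstream trypomastigotes were taken from BALB/c mice by cardiac puncture and diluted in RPMI with 10% FBS at 2 × 10^6/mL. They were incubated with 3.1–50.0 µM for 24 h at 37 °C in 5% CO2 and counted in a Neubauer chamber. Triplicate, at least three experiments; nonlinear regression.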"}, "Trypanosoma cruzi [10]": {"system": "Trypanosoma cruzi", "assay": "as §1, with “heart” for “adipose tissue”", "assay_type": "functional", "summary_of_the_method": "as §2"}, "Trypanosoma cruzi [11]": {"system": "Trypanosoma cruzi", "assay": "as §1, with “as parasite-free spleen in chronic” for “as parasite-free adipose tissue in acute”, “spleen in chronic phase at” for “tissue in acute phase at”, “from day 70 post infection” for “from day 8 post infection”", "assay_type": "functional", "summary_of_the_method": "as §2"}, "[12]": {"assay": "(§5) Toxicity in BALB/c mouse infected with Trypanosoma cruzi MHOM/Pe/2011/Arequipa;DTU 5 bloodstream trypomastigote assessed as decrease in serum uric acid level in acute phase at 20 mg/kg/day, po administered for 5 consecutive days starting from day 8 post infection and measured at day 14 post infection by biochemical analysis relative to control", "assay_type": "organism-based", "set-up": "scale not given: the % may be the effect or the level left", "conditions": "in vivo", "summary_of_the_method": "(§6)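 Female BALB/c mice (10–12 weeks, 14–20 g; groups of three) were infected i.p. with 5 × 10^5 Arequipa bloodstream trypomastigotes. Dosing was oral at 20 mg/kg/day for 5 days, from day 8 pi (acute) or day 70 pi (chronic), as a 2 mg/ml suspension in 5% DMSO/0.5% HPMC; controls received vehicle. Cyclophosphamide 200 mg/kg i.p. was given at day 80 pi. Serum was collected 2 days post-treatment and at necropsy by cardiac puncture and compared with infected untreated controls.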"}, "[13]": {"assay": "as §5, with “creatine kinase muscle to brain ratio” for “uric acid”", "assay_type": "organism-based", "set-up": "scale not given: the % may be the effect or the level left", "conditions": "in vivo", "summary_of_the_method": "as §6"}, "[14]": {"assay": "as §5, with “creatine kinase muscle to brain ratio” for “uric acid”, “chronic” for “acute”, “70” for “8”, “76” for “14”, “infection” for “infection by biochemical analysis”", "assay_type": "organism-based", "set-up": "scale not given: the % may be the effect or the level left", "conditions": "in vivo", "summary_of_the_method": "as §6"}, "Trypanosoma cruzi [15]": {"system": "Trypanosoma cruzi", "assay": "Antitrypanosomal activity against Trypanosoma cruzi MHOM/Pe/2011/Arequipa;DTU 5 bloodstream trypomastigotes infected in BALB/c mouse assessed as reduction in serum Ig-G level in chronic phase at 20 mg/kg/day, po administered for 5 consecutive days starting from day 70 post infection followed by cyclophosphamide induced immunosuppression on day 80 post infection and measured at day 100 post infection by ELISA", "assay_type": "functional, organism-based", "summary_of_the_method": "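Sera came from infected BALB/c mice (three per group) dosed orally at 20 mg/kg/day for 5 days. Sampling points: 2 days after treatment, the day before immunosuppression (acute only) and necropsy day. Anti-T. cruzi IgG was measured by indirect ELISA using parasite Fe-SOD as antigen, read as OD at 492 nm.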"}, "Trypanosoma cruzi [16]": {"system": "Trypanosoma cruzi", "assay": "Antitrypanosomal activity against Trypanosoma cruzi MHOM/Pe/2011/Arequipa;DTU 5 epimastigote assessed as effect on glycerol excretion at IC50 after 72 hrs by H NMR method relative to control", "assay_type": "functional, organism-based", "summary_of_the_method": "(§7)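 Cells were spun at 800 × g for 10 min and culture supernatants analysed by 1H NMR. Catabolite peaks were expressed as % variation versus untreated parasites.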"}, "Trypanosoma cruzi [17]": {"system": "Trypanosoma cruzi", "assay": "Antitrypanosomal activity against Trypanosoma cruzi MHOM/Pe/2011/Arequipa;DTU 5 epimastigote assessed as effect on L-alanine excretion at IC50 after 72 hrs by H NMR method relative to control", "assay_type": "functional, organism-based", "summary_of_the_method": "as §7"}}, "note": "Active and inactive are the calls of the source. The rule behind the calls is not given here.", "data": [{"molecule": "O=C(CCN1CCN(c2ccc(C(F)(F)F)cc2)CC1)c1ccc(O)cc1", "values": [{"measurement": "Activity", "setting": "Trypanosoma cruzi [1]", "result": 13, "unit": "%"}, {"measurement": "Activity", "setting": "Trypanosoma cruzi [2]", "result": 50, "unit": "%"}, {"measurement": "selectivity ratio", "setting": "[3]", "result": 4.7}, {"measurement": "IC50", "setting": "Trypanosoma cruzi [4]", "result": 6.2, "unit": "µM"}, {"measurement": "IC50", "setting": "Trypanosoma cruzi [5]", "result": 6.6, "unit": "µM"}, {"measurement": "IC50", "setting": "Trypanosoma cruzi [6]", "result": 2.1, "unit": "µM"}, {"measurement": "selectivity ratio", "setting": "[7]", "result": 17.4}, {"measurement": "selectivity ratio", "setting": "[8]", "result": 16.2}, {"measurement": "selectivity ratio", "setting": "[9]", "result": 45.7}, {"measurement": "Activity", "setting": "Trypanosoma cruzi [10]", "result": 13, "unit": "%"}, {"measurement": "Activity", "setting": "Trypanosoma cruzi [11]", "result": 50, "unit": "%"}, {"measurement": "Activity", "setting": "[12]", "result": "<= 20%"}, {"measurement": "Activity", "setting": "[13]", "result": "<= 30%"}, {"measurement": "Activity", "setting": "[14]", "result": "<= 30%"}, {"measurement": "Activity", "setting": "Trypanosoma cruzi [15]", "result": "Active"}, {"measurement": "Activity", "setting": "Trypanosoma cruzi [16]", "result": "Active"}, {"measurement": "Activity", "setting": "Trypanosoma cruzi [17]", "result": "Active"}]}, {"molecule": "O=C(CCN1CCN(c2ccc(Cl)cc2)CC1)c1ccc(O)cc1", "values": [{"measurement": "Activity", "setting": "Trypanosoma cruzi [1]", "result": 50, "unit": "%"}, {"measurement": "Activity", "setting": "Trypanosoma cruzi [2]", "result": 63, "unit": "%"}, {"measurement": "selectivity ratio", "setting": "[3]", "result": 5.6}, {"measurement": "IC50", "setting": "Trypanosoma cruzi [4]", "result": 5.1, "unit": "µM"}, {"measurement": "IC50", "setting": "Trypanosoma cruzi [5]", "result": 4.5, "unit": "µM"}, {"measurement": "IC50", "setting": "Trypanosoma cruzi [6]", "result": 2, "unit": "µM"}, {"measurement": "selectivity ratio", "setting": "[7]", "result": 20.4}, {"measurement": "selectivity ratio", "setting": "[8]", "result": 23.2}, {"measurement": "selectivity ratio", "setting": "[9]", "result": 49.6}, {"measurement": "Activity", "setting": "Trypanosoma cruzi [10]", "result": 50, "unit": "%"}, {"measurement": "Activity", "setting": "Trypanosoma cruzi [11]", "result": 63, "unit": "%"}, {"measurement": "Activity", "setting": "[12]", "result": "<= 10%"}, {"measurement": "Activity", "setting": "[13]", "result": "<= 30%"}, {"measurement": "Activity", "setting": "[14]", "result": "<= 30%"}, {"measurement": "Activity", "setting": "Trypanosoma cruzi [15]", "result": "Active"}, {"measurement": "Activity", "setting": "Trypanosoma cruzi [16]", "result": "Active"}, {"measurement": "Activity", "setting": "Trypanosoma cruzi [17]", "result": "Active"}]}, {"molecule": "O=C(Cn1ccnc1[N+](=O)[O-])NCc1ccccc1", "note": "[BENZNIDAZOLE]", "values": [{"measurement": "Activity", "setting": "Trypanosoma cruzi [1]", "result": 25, "unit": "%"}, {"measurement": "Activity", "setting": "Trypanosoma cruzi [2]", "result": 38, "unit": "%"}, {"measurement": "selectivity ratio", "setting": "[3]", "result": "> 7.6"}, {"measurement": "IC50", "setting": "Trypanosoma cruzi [4]", "result": 3, "unit": "µM"}, {"measurement": "IC50", "setting": "Trypanosoma cruzi [5]", "result": 4.4, "unit": "µM"}, {"measurement": "IC50", "setting": "Trypanosoma cruzi [6]", "result": 33.3, "unit": "µM"}, {"measurement": "selectivity ratio", "setting": "[7]", "result": "> 67.2"}, {"measurement": "selectivity ratio", "setting": "[8]", "result": "> 45.6"}, {"measurement": "selectivity ratio", "setting": "[9]", "result": "> 29.9"}, {"measurement": "Activity", "setting": "Trypanosoma cruzi [10]", "result": 25, "unit": "%"}, {"measurement": "Activity", "setting": "Trypanosoma cruzi [11]", "result": 38, "unit": "%"}, {"measurement": "Activity", "setting": "[12]", "result": "<= 30%"}, {"measurement": "Activity", "setting": "[13]", "result": "<= 30%"}, {"measurement": "Activity", "setting": "[14]", "result": "<= 30%"}, {"measurement": "Activity", "setting": "Trypanosoma cruzi [15]", "result": "Active"}, {"measurement": "Activity", "setting": "Trypanosoma cruzi [16]", "result": "Active"}, {"measurement": "Activity", "setting": "Trypanosoma cruzi [17]", "result": "Active"}]}]}
